# What was measured:
# [1] = Photostability of the compound assessed as compound degradation administered as solid irradiated with sun light and measured after 7 days by HPLC analysis
# [2] = Photostability of the compound at pH 7.2 assessed as compound degradation administered as solution irradiated with sun light and measured after 7 days by HPLC analysis; assay type: physicochemical; settings: time 7 day, read-out: Drug degradation
# Summary of the method: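 Compound in solution was kept for 7 days under "mild" light-stress conditions, with no pH adjustment. The pH listed for each compound is the solution's own intrinsic pH. Result is % degradation of parent.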
# Cytochrome P450 2C9 = Cytochrome P450 2C9 (Homo sapiens, UniProt P11712); assay: Inhibition of CYP2C9 in human liver microsomes using diclofenac as substrate preincubated with compound followed by NADPH addition by LC-MS/MS analysis; assay type: ADME, Microsome
# Chain of Cytochrome P450 2C9 (P11712 whole entry): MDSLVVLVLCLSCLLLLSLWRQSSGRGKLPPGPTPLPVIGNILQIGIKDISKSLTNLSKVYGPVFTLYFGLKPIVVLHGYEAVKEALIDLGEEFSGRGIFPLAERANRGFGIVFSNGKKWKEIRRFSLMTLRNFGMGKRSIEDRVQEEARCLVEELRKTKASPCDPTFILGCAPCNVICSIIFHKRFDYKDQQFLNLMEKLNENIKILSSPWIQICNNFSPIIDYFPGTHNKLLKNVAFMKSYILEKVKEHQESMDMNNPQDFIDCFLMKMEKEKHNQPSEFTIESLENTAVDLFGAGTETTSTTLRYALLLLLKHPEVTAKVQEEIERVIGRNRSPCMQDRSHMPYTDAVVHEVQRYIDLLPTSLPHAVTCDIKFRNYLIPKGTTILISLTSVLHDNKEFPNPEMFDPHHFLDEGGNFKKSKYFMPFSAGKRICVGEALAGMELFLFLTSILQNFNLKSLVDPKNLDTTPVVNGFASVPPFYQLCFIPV
# Cytochrome P450 2C8 = biological target: T1, Cytochrome P450 2C8 (Homo sapiens, UniProt P10632); assay: Inhibition of CYP2C8 in human liver microsomes using amodiaquine as substrate preincubated with compound followed by NADPH addition by LC-MS/MS analysis; assay type: ADME, Microsome
# T1 sequence (P10632 whole entry): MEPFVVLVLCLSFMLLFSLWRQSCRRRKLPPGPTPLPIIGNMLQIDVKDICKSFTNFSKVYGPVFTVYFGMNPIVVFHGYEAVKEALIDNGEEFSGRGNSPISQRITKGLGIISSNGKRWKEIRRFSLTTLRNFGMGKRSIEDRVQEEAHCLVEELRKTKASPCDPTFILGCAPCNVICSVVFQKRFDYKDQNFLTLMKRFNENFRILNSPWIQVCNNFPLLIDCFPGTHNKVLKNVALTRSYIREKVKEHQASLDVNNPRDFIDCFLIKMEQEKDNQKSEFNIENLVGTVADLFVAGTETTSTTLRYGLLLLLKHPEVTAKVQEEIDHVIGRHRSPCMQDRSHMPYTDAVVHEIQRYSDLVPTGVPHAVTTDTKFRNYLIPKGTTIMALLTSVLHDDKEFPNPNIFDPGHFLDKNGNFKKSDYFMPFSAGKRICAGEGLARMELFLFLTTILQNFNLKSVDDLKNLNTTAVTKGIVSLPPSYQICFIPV
# Cytochrome P450 2D6 = Cytochrome P450 2D6 (Homo sapiens, UniProt P10635); assay: Inhibition of CYP2D6 in human liver microsomes using dextromethorphan as substrate preincubated with compound followed by NADPH addition by LC-MS/MS analysis; assay type: ADME, Microsome
# Chain of Cytochrome P450 2D6 (P10635 whole entry): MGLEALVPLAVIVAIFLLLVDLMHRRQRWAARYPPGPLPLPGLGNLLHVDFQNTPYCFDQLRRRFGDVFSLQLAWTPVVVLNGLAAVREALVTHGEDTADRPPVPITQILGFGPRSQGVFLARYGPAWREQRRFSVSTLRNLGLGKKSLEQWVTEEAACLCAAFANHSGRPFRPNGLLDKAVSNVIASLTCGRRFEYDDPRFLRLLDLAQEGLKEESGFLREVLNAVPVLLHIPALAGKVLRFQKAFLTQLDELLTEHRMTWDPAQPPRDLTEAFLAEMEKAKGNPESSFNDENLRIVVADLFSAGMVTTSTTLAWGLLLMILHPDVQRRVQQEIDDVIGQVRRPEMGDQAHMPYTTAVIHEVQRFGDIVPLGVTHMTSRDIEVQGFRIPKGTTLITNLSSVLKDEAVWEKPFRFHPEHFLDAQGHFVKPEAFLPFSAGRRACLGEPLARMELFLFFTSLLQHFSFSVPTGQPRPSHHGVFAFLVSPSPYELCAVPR
# Cytochrome P450 2C19 = Cytochrome P450 2C19 (Homo sapiens, UniProt P33261); assay: Inhibition of CYP2C19 in human liver microsomes using mephenytoin as substrate preincubated with compound followed by NADPH addition by LC-MS/MS analysis; assay type: ADME, Microsome
# Chain of Cytochrome P450 2C19 (P33261 whole entry): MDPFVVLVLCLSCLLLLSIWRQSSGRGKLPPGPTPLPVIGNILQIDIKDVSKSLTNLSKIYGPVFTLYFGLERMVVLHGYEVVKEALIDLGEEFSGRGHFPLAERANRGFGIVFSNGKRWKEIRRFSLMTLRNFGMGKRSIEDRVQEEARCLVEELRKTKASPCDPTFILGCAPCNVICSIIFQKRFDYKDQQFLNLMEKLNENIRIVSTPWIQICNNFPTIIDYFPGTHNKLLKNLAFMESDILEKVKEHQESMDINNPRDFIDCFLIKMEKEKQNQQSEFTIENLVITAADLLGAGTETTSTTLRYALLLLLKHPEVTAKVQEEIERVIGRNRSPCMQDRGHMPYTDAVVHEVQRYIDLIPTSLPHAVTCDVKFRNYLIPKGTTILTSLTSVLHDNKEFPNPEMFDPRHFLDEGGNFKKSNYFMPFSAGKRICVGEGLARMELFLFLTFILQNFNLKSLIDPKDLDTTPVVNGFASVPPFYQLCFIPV
# Cytochrome P450 3A4 = Cytochrome P450 3A4 (Homo sapiens, UniProt P08684); assay: Inhibition of CYP3A4 in human liver microsomes using midazolam as substrate preincubated with compound followed by NADPH addition by LC-MS/MS analysis; assay type: ADME, Microsome
# Chain of Cytochrome P450 3A4 (P08684 whole entry): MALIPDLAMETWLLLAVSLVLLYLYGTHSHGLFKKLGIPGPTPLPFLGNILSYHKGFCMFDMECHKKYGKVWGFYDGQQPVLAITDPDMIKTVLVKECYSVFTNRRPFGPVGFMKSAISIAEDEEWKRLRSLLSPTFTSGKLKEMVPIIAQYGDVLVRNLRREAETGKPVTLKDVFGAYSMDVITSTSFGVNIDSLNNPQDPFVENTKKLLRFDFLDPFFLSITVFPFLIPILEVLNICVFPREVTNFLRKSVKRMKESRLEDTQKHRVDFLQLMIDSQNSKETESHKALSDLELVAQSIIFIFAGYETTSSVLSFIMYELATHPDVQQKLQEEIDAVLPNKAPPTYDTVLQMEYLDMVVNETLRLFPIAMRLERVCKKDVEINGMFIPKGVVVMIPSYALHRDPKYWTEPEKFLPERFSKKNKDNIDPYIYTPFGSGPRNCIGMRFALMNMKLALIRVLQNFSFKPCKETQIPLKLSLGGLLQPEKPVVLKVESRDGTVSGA
# [3] = Lipophilicity, logP of the compound; assay type: physicochemical; settings: octanol/water; read-out: logP
# [4] = Permeability of the compound at pH 7.4 by PAMPA assay; assay type: ADME; settings: read-out: permeability
# [5] = Aqueous solubility of the compound at pH 2.2 incubated for 24 hrs under shaking condition by LC-UV analysis; assay type: physicochemical; settings: aqueous medium
# Summary of the method: (§1)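 The highest concentration tested was 250 μM, so results are capped at that level. Values are reported in µg/ml.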
# [6] = Aqueous solubility of the compound at pH 4.5 incubated for 24 hrs under shaking condition by LC-UV analysis; assay type: physicochemical; settings: aqueous medium; summary of the method: as §1
# [7] = Aqueous solubility of the compound at pH 6.8 incubated for 24 hrs under shaking condition by LC-UV analysis; assay type: physicochemical; settings: aqueous medium; summary of the method: as §1
# [8] = Metabolic stability in human liver microsomes assessed as hepatic blood flow at 1 uM preincubated with compound followed by NADPH addition by LC-MS/MS analysis; assay type: ADME, Microsome; settings: read-out: QH
# [9] = Octanol-water partition coefficient, logD of the compound at pH 2 by HPLC analysis; assay type: physicochemical; settings: read-out: logD
# [10] = Octanol-water partition coefficient, logD of the compound at pH 11 by HPLC analysis; assay type: physicochemical; settings: read-out: logD
compound,measurement,setting,value
CN1CCN(C(=O)c2ccc3ccc(C(=O)c4ccccc4)c-3cc2)CC1,degraded at 168 h,[1],< 0.5%
same,degraded at 168 h,[2],< 0.5%
same,IC50,Cytochrome P450 2C9,39 µM
same,IC50,Cytochrome P450 2C8,> 50 µM
same,IC50,Cytochrome P450 2D6,> 50 µM
same,IC50,Cytochrome P450 2C19,> 50 µM
same,IC50,Cytochrome P450 3A4,> 50 µM
same,logP,[3],3
same,Papp,[4],8.4 ×10⁻⁶ cm/s
same,solubility thermodynamic at 24 h,[5],> 90 µg/mL
same,solubility thermodynamic at 24 h,[6],67 µg/mL
same,solubility thermodynamic at 24 h,[7],> 73 µg/mL
same,hepatic extraction ratio at 1 µM,[8],0.48
same,logD,[9],1.2
same,logD,[10],1.2
